Experimental findings from PubChem BioAssay AID651753 (Broad Institute, 2012) are described below.

SMILES strings stand for the structures. Where “and” joins values, the source holds several entries; their conditions need not be identical. Equal values may be shown once. Calls of active or inactive are those of the source.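 The calls were made as follows: active = falling-signal curve whose AC50 is no more than twice the top valid dose; inconclusive = flat fit with moderate inhibition, or poor fit; inactive = the rest.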

In general, AC50 refers to the concentration giving half of the maximal activity seen.

Test system in one experiment: not listed separately
Briefly: MITF transcriptional reporter suppression – cell-based, SK-MEL-5, luciferase, dry powder, set 10, dose response (AID 651753). The following applies: SK-MEL-5 TRPM1-promoter luciferase, luminescence, 24 h; at 35 µM (top of the series). A digest of the protocol:
(§1)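 Test system: SK-MEL-5 melanoma cells, stable TRPM1 promoter-driven luciferase reporter | Amount: 2000 cells/well | Schedule: Compound addition one day post-seeding, then 24 h exposure at 37 °C | Technique: Steady-Glo luminescence, 5 min at room temperature | Read-out: Luminescence change, decrease reflecting reduced MITF-driven TRPM1 expression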
For `Cc1ccc(NC2=CC(=O)c3ccccc3C2=O)cc1`, the activity change, negative = inhibition was 76.9% (inactive).

For a further experiment, the system named is SK-MEL-5 TRPM1-promoter luciferase, luminescence, 24 h. The description is as above.
Details: not given
The procedure, abridged: as §1
Turning to `COc1ccc(NC2=C(N3CCCCC3)C(=O)c3ccccc3C2=O)cc1`, the AC50 was 17.2 µM.
For `O=C1C(Nc2ccc(Br)cc2)=C(N2CCCCC2)C(=O)c2ccccc21`, the AC50 is 19.2 µM.
In the case of `CN1CCN(C2=C(Nc3ccc(F)cc3F)C(=O)c3ccccc3C2=O)CC1`, the AC50 was 13.1 µM.
On to `COC1=C(NS(=O)(=O)c2ccccc2)C(=O)c2ccccc2C1=O`, for which the AC50 was 8.13 µM.
Consider `CC(C)N1CCN(C2=C(Nc3ccc(F)cc3F)C(=O)c3ccccc3C2=O)CC1`, for which the AC50 was 12.6 µM.
Turning to `O=C1C(Nc2ccc(F)cc2)=C(N2CCCCC2)C(=O)c2ccccc21`, the AC50 was 18.5 µM.
For `O=C1C(Nc2ccc(Cl)cc2)=C(N2CCCC2)C(=O)c2ccccc21`, the AC50 was > 70 µM (inactive).
Turning to `O=C1C=C(Nc2ccccc2)C(=O)c2ccccc21`, the AC50 was 3.89 µM.
As to `O=C1C=C(Nc2ccc([N+](=O)[O-])c(C(F)(F)F)c2)C(=O)c2ccccc21`, the AC50 was 0.718 µM.
For the molecule `Cc1ccc(NC2=CC(=O)c3ccccc3C2=O)cc1`, the AC50 is 3.13 µM.
As to `CCN1CCN(C2=C(Nc3ccc(F)cc3F)C(=O)c3ccccc3C2=O)CC1`, the AC50 was 11.4 µM.
On the same count and under the same terms, as for `CC(C)N1CCN(C2=C(Nc3ccc(F)cc3)C(=O)c3ccccc3C2=O)CC1`, the figure is 29.2 µM; as for `O=C1C(Nc2cccc(Cl)c2)=C(N2CCCC2)C(=O)c2ccccc21`, > 70 µM (inactive); as for `NS(=O)(=O)c1ccc(NC2=CC(=O)c3ccccc3C2=O)cc1`, 0.651 µM and 0.229 µM.
Consider `NC1=CC(=O)c2ccccc2C1=O`, for which the AC50 was 1.39 µM.
As to `O=C(NC1=C(N2CCN(c3ccccc3)CC2)C(=O)c2ccccc2C1=O)c1ccccc1`, the AC50 was > 70 µM (inactive).
